KCNQ1 pot – potentiates or activates the human KCNQ1 potassium channel; AID 2648; P51787; B-score at 10 µM; CHO-K1 KCNQ1, thallium flux FluxOR fluorescence; active compounds read high; 0.35% of 310,000 active;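 active = fluorescence ratio B-score, a plate-corrected score, at least three library SD, with initial intensity B-score within 5 SD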
Target sequence (P51787 whole entry, looked up): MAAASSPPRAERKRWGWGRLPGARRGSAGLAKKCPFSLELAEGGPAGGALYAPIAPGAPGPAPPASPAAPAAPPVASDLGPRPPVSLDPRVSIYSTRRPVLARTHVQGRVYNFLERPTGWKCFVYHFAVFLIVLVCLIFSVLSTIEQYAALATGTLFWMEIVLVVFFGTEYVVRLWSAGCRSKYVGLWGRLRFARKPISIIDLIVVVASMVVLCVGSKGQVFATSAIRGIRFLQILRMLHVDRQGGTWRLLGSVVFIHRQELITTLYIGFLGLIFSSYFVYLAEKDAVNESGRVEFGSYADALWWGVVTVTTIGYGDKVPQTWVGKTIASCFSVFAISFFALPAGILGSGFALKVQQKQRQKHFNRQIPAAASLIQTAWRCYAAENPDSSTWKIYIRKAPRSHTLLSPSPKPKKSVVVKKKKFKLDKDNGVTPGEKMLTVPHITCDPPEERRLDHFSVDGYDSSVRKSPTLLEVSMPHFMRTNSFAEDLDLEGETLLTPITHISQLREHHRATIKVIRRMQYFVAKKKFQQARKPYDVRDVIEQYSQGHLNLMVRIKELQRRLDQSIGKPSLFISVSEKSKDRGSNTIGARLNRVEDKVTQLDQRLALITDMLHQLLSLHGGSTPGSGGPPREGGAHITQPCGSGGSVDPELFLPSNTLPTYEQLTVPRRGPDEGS
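System: Stable KCNQ1 CHO-K1 line | Incubation: 90 min dye loading and 20 min compound exposure, both at room temperature | Measure: Ratio B score | Medium: Assay buffer for compound exposure, DMSO matched across wells | Compound dosing: Single-concentration screen | Probe or stimulus: K+/Tl+ depolarizing stimulus | Measured by: Kinetic FluxOR fluorescence, 10 s baseline plus 110 s post-stimulus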
hERG protect – shields human hERG channel from block by proarrhythmic agents | Q12809 | CHO-hERG, FluxOR thallium flux, dofetilide IC70 present | activation (rescue from dofetilide block), less the hit threshold, % at 10 µM | 0.51% of 310,000 active | AID 1511;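 active = activation above the mean of controls blocked by dofetilide plus 5 SD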;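 also: thallium influx through hERG after potassium depolarization seen as dye fluorescence rise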
KCNK9 inh – blocks the human KCNK9 two-pore domain potassium channel; Q9NPC2; HEK293 KCNK9, FluxOR thallium flux fluorescence; active compounds read low; B-score at 10 µM; 1.2% of 310,000 active;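 active = ratio B-score over 3 SD below the library mean, with starting fluorescence within 5 SD of its mean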;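 also: negative B-score means less thallium flux so channel inhibition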
KCNK3 inh – human KCNK3 channel inhibition, primary screen. 0.84% of 340,000 active. CHO-KCNK3 thallium flux, FluxOR fluorescence; active compounds read low. O14649. B-score at 10 µM;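 active = B-score under library mean minus 4 SD, starting fluorescence ratio at most library mean plus 5 SD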;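 also: more negative B-score means stronger inhibition of thallium flux through KCNK3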
Kir21 block – blocks the mouse Kir2.1 inward-rectifier potassium channel; HEK293-Kir2.1, FluxOR thallium flux fluorescence; active compounds read low; B-score at 10 µM; 0.85% of 310,000 active;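 active = fluorescence ratio B-score at or below minus 3 SD of library scores, with starting-brightness B-score within 2 SD, cut at about -4.2 in these data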;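 also: channel flux triggered by added potassium and thallium sulfate stimulus; B-score of peak minus minimum fluorescence over baseline after thallium stimulus; more negative B-score means stronger Kir2.1 block with less thallium influx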
KCNQ1 inh – human KCNQ1 channel inhibition; CHO-K1 KCNQ1, FluxOR thallium flux fluorescence; active compounds read high; B-score at 10 µM; 1.3% of 310,000 active;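 active = compounds whose thallium flux B-score, printed positive for inhibition, exceeds three library SD while starting fluorescence stays within three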;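 also: channel opened by potassium depolarization with thallium stimulus after 20 min compound exposure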
KCNK3 confirm – human KCNK3 channel inhibition, confirmation assay; shares compounds with KCNK3 inh; CHO-KCNK3 thallium flux, FluxOR fluorescence; 0% buffer, 100% carvedilol maximal block; ratio percent of control, % at 10 µM; 99% of 2,400 active;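 active = ratio percent of control, averaged over triplicates, above buffer control mean plus 5 SD, cut at about 64% in these data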;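 also: ratio is the fluorescence rise from min to max over baseline after thallium stimulus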
KCNK3 uninduced – activity in cells without induced KCNK3 expression; non-induced KCNK3 parental cells, FluxOR thallium flux; active compounds read low; thallium flux ratio (lower = more inhibition) at 10 µM; AID 651747; shares compounds with KCNK3 inh; 40% of 2,400 active;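 active = thallium flux ratio, averaged over three wells, more than 5 SD below the buffer control mean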;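 also: host cells are CHO cells without KCNK3 induction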
Each line names hits and unclear results; the compound was inactive in the other large screens (follow-up assays come after a bar, where shown). Most compounds without a hit are left out; they make up all but 3.7% or so of the library.

COc1cc2ncc(C(=O)c3ccccc3)c(N3CCN(Cc4ccccc4)CC3)c2cc1OC	none
COc1ccc(Sc2ccc(NC(=O)c3ccccc3Cl)cc2C#N)cc1	KCNK3 inh -12 | KCNK3 confirm 106 | KCNK3 uninduced 0.15
CCn1c(=O)cc(OCC(=O)NCCCN2CCCC2=O)c2ccccc21	none
COc1cccc(/C=C2/Sc3ccc(C(=O)NCCN4CCCCCC4)cc3NC2=O)c1	KCNK3 inh -10, KCNQ1 inh 7 | KCNK3 confirm 112 | KCNK3 uninduced inactive
COc1ccc(CN(C)C(=S)Nc2ccc(OC(F)F)cc2)cc1	none
CCOC(=O)C1CCN(c2nc3c(C)cccn3c(=O)c2/C=C(\C#N)S(=O)(=O)c2ccccc2)CC1	KCNK3 inh -9.3 | KCNK3 confirm 95 | KCNK3 uninduced inactive
CCCn1c(CNc2ccc(Br)cc2)nc2ccccc21	KCNK3 inh -12 | KCNK3 confirm 124 | KCNK3 uninduced 0.14
Cc1cc(O)c(C(C)C)cc1NC(=O)c1cccc(Cl)c1	KCNK3 inh -9 | KCNK3 confirm 109 | KCNK3 uninduced inactive
CCc1nn(CCCC(=O)NCc2ccccc2C)c(=O)c2cc3occc3n12	none
COc1cc(CC(=O)N(C)CC(=O)Nc2ccc(Cl)c(C(F)(F)F)c2)cc(OC)c1OC	KCNK3 inh -9.2 | KCNK3 confirm 113 | KCNK3 uninduced inactive
Cc1ccc(S(=O)(=O)N2CCOCC2)cc1NC(=O)COC(=O)CNC(=O)c1ccc(Cl)cc1Cl	KCNK3 inh -10 | KCNK3 confirm 87 | KCNK3 uninduced inactive
COc1ccc(OC)c2c1sc(=NC(=O)C1COc3ccccc3O1)n2C (stereo not drawn)	KCNK3 inh -9.6 | KCNK3 confirm 108 | KCNK3 uninduced inactive
O=C(Nc1ccc(Br)cc1F)c1ccc2c(c1)N(Cc1ccccc1)C(=O)CS2=O (stereo not drawn)	KCNK3 inh -13 | KCNK3 confirm 100 | KCNK3 uninduced inactive
CN1C(=O)/C(=C/c2ccccc2F)Sc2ccc(C(=O)N3CCCC3)cc21	none
Cc1ccc2c(c1)C1CN(C)CCC1N2C(=O)c1cccc(S(=O)(=O)N(C)C)c1 (stereo not drawn)	none
O=C(NC1CC1)C1=C[C@H](c2csc3ccccc23)C[C@H](OCc2ccc(CO)cc2)O1	none
CCNc1nc(-c2ccc(Cl)cc2)cs1	none
CC1(C)CC(=O)C2=C(C1)NC(SCC(=O)Nc1ccccc1)=C(C#N)C2c1ccco1 (stereo not drawn)	none
CCOc1ccc(Oc2cc(NC(=O)c3ccco3)cc([N+](=O)[O-])c2)cc1	none (no result: KCNQ1 pot, hERG protect, KCNK9 inh, Kir21 block, KCNQ1 inh)
CCOC(=O)C1CCN(c2ncnc3c(C)csc23)CC1	none
Cc1cc([N+](=O)[O-])ccc1-c1ccc(/C=N/NC(=O)c2ccc(Br)o2)o1	KCNK3 inh -9.4 | KCNK3 confirm 105 | KCNK3 uninduced inactive
O=C(Cc1ccc(NC(=O)C2CCN(C(=O)C3CCCC3)CC2)cc1)Nc1ccc(C(=O)N2CCOCC2)cc1	none (no result: KCNQ1 pot, hERG protect, KCNK9 inh, Kir21 block, KCNQ1 inh)
O=C(Nc1ccc(Cl)cn1)c1ccc(Br)c(S(=O)(=O)N2CCCCC2)c1	KCNK9 inh -7.4 | KCNK3 confirm 102 | KCNK3 uninduced inactive
COc1ccc(NC(=O)CCC(=O)OCc2ccc([N+](=O)[O-])cc2)cc1	none
COC(=O)CCNC(=O)Cc1ccc(S(=O)(=O)N2CCCCC2)s1	none (no result: KCNQ1 pot, hERG protect, KCNK9 inh, Kir21 block, KCNQ1 inh)
CCc1cc(/C(Cc2cscn2)=N\O)c(O)cc1O	none
CCOC(=O)CSc1nc2c(c(-c3ccc(C)o3)c1C#N)CCCC2	KCNK3 inh -9.3 | KCNK3 confirm 98 | KCNK3 uninduced inactive
CSc1cccc(CN2CCC(CO)(Cc3cccc(C(F)(F)F)c3)CC2)c1	KCNK3 inh -11 | KCNK3 confirm 116 | KCNK3 uninduced 0.15
Cc1cccc(C)c1NC(=O)CN(C)CC(=O)Nc1ccc(F)c(Cl)c1	KCNK3 inh -12 | KCNK3 confirm 82 | KCNK3 uninduced inactive
N#Cc1nc(COc2ccc(Br)cc2)oc1N1CCCCCC1	KCNK3 inh -15 | KCNK3 confirm 82 | KCNK3 uninduced inactive
Cc1ccc(NC(=O)c2ccc(Cl)c(S(=O)(=O)N3CCCCCC3)c2)nc1	KCNK3 inh -9.7 | KCNK3 confirm 115 | KCNK3 uninduced inactive
Cc1ccc(NC(=O)CNc2cccc(S(=O)(=O)N3CCCCC3)c2)cc1F	KCNK9 inh -7.6 | KCNK3 confirm 96 | KCNK3 uninduced inactive
COCCN1C(=O)C(C(=O)OC)CC2=C1CC(C)(C)CC2=O (stereo not drawn)	none (no result: KCNQ1 pot, hERG protect, KCNK9 inh, Kir21 block, KCNQ1 inh)
COc1ccc(-c2csc3ncnc(N4CCN(c5ccc(OC)cc5)CC4)c23)cc1	KCNK3 inh -11 | KCNK3 confirm 92 | KCNK3 uninduced inactive
OCc1ccccc1OCCCN1CCC(Cc2ccccc2)CC1	none
Cc1cccc2c(=O)c(Br)c(C)n(Cc3ccccc3)c12	KCNK9 inh -7.8, KCNK3 inh -8.9 | KCNK3 confirm 105 | KCNK3 uninduced inactive
CC(=O)N(CC(=O)N(CC(=O)O)c1ccc(Cl)cc1)c1ccc(Cl)cc1	none (no result: KCNQ1 pot, hERG protect, KCNK9 inh, Kir21 block, KCNQ1 inh)
Cc1cc2nc(C(C)(C)C)cc(N)n2n1	none
O=S(=O)(N1CCOCC1)n1nnc2ccccc21	none
CC(N)=Nc1ccc([N+](=O)[O-])cc1	none
Cc1ccc(CNC(=O)C2CCN(C(=O)Nc3ccc(C)cc3)CC2)cc1	none
CC(C)(C)c1ccc(OCCn2nc(C(=O)O)c3ccccc3c2=O)cc1	KCNK3 inh -9.1 | KCNK3 confirm 112 | KCNK3 uninduced inactive
COc1ccc(-c2csc3ncnc(N4CCN(c5ccccc5[N+](=O)[O-])CC4)c23)cc1	KCNK3 inh -8.7, KCNQ1 inh 8 | KCNK3 confirm 97 | KCNK3 uninduced inactive
O=C(COc1ccc(Cl)cc1)Nc1nc(-c2cccs2)cs1	KCNK3 inh -9.3 | KCNK3 confirm 127 | KCNK3 uninduced 0.15
CCOC(=O)Nc1cc(N)ncn1	none (no result: KCNQ1 pot, hERG protect, KCNK9 inh, Kir21 block, KCNQ1 inh)
COc1ccc(Cl)cc1NC(=O)COC(=O)Cc1cc(OC)c(OC)c(OC)c1	none (no result: KCNQ1 pot, hERG protect, KCNK9 inh, Kir21 block, KCNQ1 inh)
CN1CCN(CCCNC(=O)c2ccc(/C=C3/Sc4ccccc4N(Cc4cccc(Cl)c4)C3=O)cc2)CC1	KCNK9 inh -7.1, KCNK3 inh -9.4, KCNQ1 inh 11 | KCNK3 confirm 118 | KCNK3 uninduced inactive
Cc1cc(C)cc(NC(=O)c2cccc3c2C(=O)N(C2CCCCC2)C3)c1	KCNK3 inh -9.3 | KCNK3 confirm 107 | KCNK3 uninduced inactive
Cc1cc(/C=C(\C#N)C(=O)OCC(=O)NC(=O)NC(C)(C)C)c(C)n1CCC(C)C	KCNK3 inh -8.7 | KCNK3 confirm 125 | KCNK3 uninduced inactive

Screening results from PubChem BioAssay.
